pKd: −log10 of the molar value. Like-named read-outs stand apart in the source and are kept apart here.

The nature of data set [1]: Gefitinib pharmacokinetics. The format is in vivo. The note with it: human, plasma, oral, Tmax (h), mean (SD), gefitinib 250 mg daily with ficlatuzumab 20 mg/kg.
Another data set deals with HGF. The conditions noted are these: affinity of ficlatuzumab to HGF; cited from earlier work.
The test system of data set [2] is phospho‐c‐Met and phospho‐Akt. The conditions noted are these: NSCLC tumor lysates, alone or in combination; cited from earlier work.
The next data set deals with serum HGF. Kind of data set: Serum HGF pharmacodynamic marker. The format is in vivo, human. The conditions noted are these: total serum HGF after ficlatuzumab administration. The procedure, abridged:
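Peripheral blood for serum total HGF was drawn before treatment and 3 h postinfusion on day 1, predose on days 2, 3, 8 and 22–28, predose and 2 h postinfusion on day 15 of cycle 1, and predose on cycle 3 day 1.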

A short description of data set [3]: Ficlatuzumab antidrug antibody. It counts as in vivo, human.
Another data set can be described thus: Safety and tolerability. It counts as in vivo, human. The note with it: every 2 weeks, plus gefitinib 250 mg/day.
For a further data set, the system named is NSCLC xenografts. The conditions noted are these: cited from earlier work.
For data set [4] the following is noted: cited from earlier work.
Data set [5] in a line: Ficlatuzumab serum pharmacokinetics. The format is in vivo, human.
Data set [6] has as its system c‐Met‐positive advanced NSCLC. The note with it: in combination with erlotinib; cited from earlier work.
[7] abbreviates: 15 patients receiving monotherapy 20 mg/kg.
The mark [8] stands for this setting: ficlatuzumab 10 mg/kg, Cycle 1, day 1, n = 3.
The mark [9] stands for this setting: ficlatuzumab 20 mg/kg, Cycle 1, day 1, n = 12.
Setting [10] is: ficlatuzumab 20 mg/kg, Cycle 4, day 1, n = 6.

For orientation: Tmax means the time at which the peak concentration occurs. Turning to `COc1cc2ncnc(Nc3ccc(F)c(Cl)c3)c2cc1OCCCN1CCOCC1` [Gefitinib, gefitinib], the Tmax came out at 5.4 h in data set [1] (Cycle 1, day 1, n = 12) and 9.9 h in data set [1] (Cycle 4, day 1, n = 6).

In general, pKd refers to the Kd on a negative log10 scale, so that one unit is a factor of ten. Take “Ficlatuzumab: humanized IgG1κ inhibitory monoclonal antibody that binds to HGF and prevents the ligand from activating the c‐Met receptor”: the pKd at HGF was 11.52. The “phospho‐c‐Met and phospho‐Akt levels” value in [2] is given as “decreased”. Also, the “highest HGF level observed” value in the data set with serum HGF is on record as “≈ 14 ng/mL”. The “ADA result of postficlatuzumab samples” value in data set [3] (41 samples from 14 patients) is given as “negative”. The immunogenicity result in data set [3] (any patients during the observation period) was “not immunogenic”. Further, in “Safety and tolerability”, the “recommended phase 2 dose (RP2D) of ficlatuzumab” value was 20 mg/kg. The tumor growth entry with NSCLC xenografts is “inhibits tumor growth”. Further, in [4] (setting [7]), the TEAE fatigue is reported as 5 patients, the TEAE hypokalemia is given as 4 patients, the TEAE nausea is on record as 4 patients and the TEAE peripheral edema is 8 patients. Further, the TEAE vomiting in data set [4] (setting [7]) was 5 patients. Further, in data set [4] (ficlatuzumab 20 mg/kg), the “tolerability of the highest administered dose” value is listed as “well tolerated without any dose‐limiting toxicities”. In addition, the “grade 3/4 TEAE hypokalemia” value in data set [4] (ficlatuzumab monotherapy) is 4 patients. In [4] (intravenous every 2 weeks, with oral erlotinib 150 mg/day), the “recommended phase 2 dose (RP2D) of ficlatuzumab” value is on record as 20 mg/kg. Besides, the “mean trough level of ficlatuzumab” value in data set [5] (beginning of cycle 4, 20 mg/kg cohort, n = 8) was 413.1 µg/mL. Also, the “Ficlatuzumab drug exposure (Cmax and AUC0–last) versus dose” value in data set [5] (cycle 1, 10 and 20 mg/kg) was “approximately proportional to dose”. Besides, in data set [5] (setting [8]), the “AUC0–last (mg·h/mL), mean (SD)” value is given as 39.2 (4.5) mg·h/mL; the “Cmax (μg/mL), mean (SD)” value is reported as 229 (8.9) μg/mL; the “t1/2 (Days), mean (SD)” value is recorded as 15.2 (4.7) Days. Also, in data set [5] (setting [9]), the “AUC0–last (mg·h/mL), mean (SD)” value is reported as 81.3 (16.5) mg·h/mL; the “Cmax (μg/mL), mean (SD)” value is 544 (141) μg/mL; the “t1/2 (Days), mean (SD)” value is listed as 11.3 (3.2) Days. In [5] (setting [10]), the “AUC0–last (mg·h/mL), mean (SD)” value was 212 (47.3) mg·h/mL and the “Cmax (μg/mL), mean (SD)” value is reported as 1070 (220) μg/mL. Besides, in data set [5] (first dose in cycle 1, dose not stated), the “mean half‐life” value was “approximately 15 days”.

Turning to “onartuzumab: c‐Met‐targeted monovalent monoclonal antibody, tested in combination with erlotinib”, the “outcome of the phase 3 study” value in data set [6] is listed as “lack of efficacy”.

Values taken from paper PMC6032914 (Clinical Pharmacology in Drug Development, 2018).
